pIC50: −log10 of the molar value. The source made the active and inactive calls. The rule behind the calls is not given here.
Legend:
[1] = test system: Mus musculus; test: In vivo antitumor activity of the compound(ip, 6 mg/kg for 5 days) against CD2F1 mice implanted intraperitoneally with P388 leukemia cells.; format: functional; settings: route intraperitoneal
[2] = test system: L1210; test: In vitro antitumor activity against L1210 leukemia cell line.; format: functional; settings: Mus musculus, read-out: ID50 (the source's name)
[3] = test system: Mus musculus; test: In vivo antitumor activity of the compound(ip, 6 mg/kg for 5 days) against CD2F1 mice implanted intraperitoneally with P388 leukemia cells; Day 30 survivors=1/6; format: functional; settings: route intraperitoneal
[4] = test system: Mus musculus; test: In vivo antitumor activity of the compound(ip, 50 mg/kg for 5 days) against CD2F1 mice implanted intraperitoneally with P388 leukemia cells.; format: functional; settings: route intraperitoneal
[5] = Ratio of the ID50's showing antitumor activity against HCT-8 and L1210 leukemia cell lines.; format: functional
Procedure, shortened: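 Ratio taken as ID50 in HCT-8 cells divided by ID50 in L1210 cells, both ID50s expressed as molar concentrations.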

[6] = test system: HCT-8; test: In vitro antitumor activity against HCT-8 colon cancer cell line.; format: functional; settings: Homo sapiens, read-out: ID50 (the source's name)
[7] = test system: Mus musculus; test: In vivo antitumor activity of the compound(ip, 12.5 mg/kg for 5 days) against CD2F1 mice implanted intraperitoneally with P388 leukemia cells.; format: functional; settings: route intraperitoneal
[8] = test system: Mus musculus; test: In vivo antitumor activity of the compound(ip, 12.5 mg/kg for 5 days) against CD2F1 mice implanted intraperitoneally with P388 leukemia cells; Day 30 survivors=1/6; format: functional; settings: route intraperitoneal
[9] = test system: L1210; test: In vitro antitumor activity against L1210 leukemia cell line; IA= Inactive; format: functional, cell-based; settings: Mus musculus
[10] = test system: Mus musculus; test: In vivo antitumor activity of the compound(ip, 6.25 mg/kg for 5 days) against CD2F1 mice implanted intraperitoneally with P388 leukemia cells; Day 30 survivors=1/6; format: functional; settings: route intraperitoneal
[11] = test system: Mus musculus; test: In vivo antitumor activity of the compound(ip, 6.25 mg/kg for 5 days) against CD2F1 mice implanted intraperitoneally with P388 leukemia cells.; format: functional; settings: route intraperitoneal
[12] = test system: Mus musculus; test: In vivo antitumor activity of the compound(ip, 100 mg/kg for 5 days) against CD2F1 mice implanted intraperitoneally with P388 leukemia cells.; format: functional; settings: route intraperitoneal
[13] = test system: Mus musculus; test: In vivo antitumor activity of the compound(ip, 3.12 mg/kg for 5 days) against CD2F1 mice implanted intraperitoneally with P388 leukemia cells.; format: functional; settings: route intraperitoneal
[14] = test system: Mus musculus; test: In vivo antitumor activity of the compound(ip, 3.12 mg/kg for 5 days) against CD2F1 mice implanted intraperitoneally with P388 leukemia cells; Day 30 survivors=2/6; format: functional; settings: route intraperitoneal
[15] = test system: Mus musculus; test: In vivo antitumor activity of the compound(ip, 25 mg/kg for 5 days) against CD2F1 mice implanted intraperitoneally with P388 leukemia cells.; format: functional; settings: route intraperitoneal
[16] = test system: Mus musculus; test: In vivo antitumor activity of the compound(ip, 25 mg/kg for 5 days) against CD2F1 mice implanted intraperitoneally with P388 leukemia cells; Day 30 survivors=2/6; format: functional; settings: route intraperitoneal
[17] = test system: HCT-8; test: In vitro antitumor activity against HCT-8 human colon line; IA= Inactive; format: functional, cell-based
[18] = test system: Mus musculus; test: In vivo antitumor activity of the compound(ip, 200 mg/kg for 5 days) against CD2F1 mice implanted intraperitoneally with P388 leukemia cells.; format: functional; settings: route intraperitoneal

With CCN(CC)CCN1Nc2c3c(Cl)c(O)ccc3nc3c([N+](=O)[O-])ccc1c23.CS(=O)(=O)O the T/C [1] was 196%, the pIC50 [2] was 9.41 and the Activity [3] was 1.

CCN(CC)CCN1Nc2c3cc(OC)cc(OC)c3nc3c([N+](=O)[O-])ccc1c23.CS(=O)(=O)O showed a pIC50 [2] of 6.12 and a T/C [4] of 88%.

Work on CCN(CC)CCN1Nc2c3cc(SC)ccc3nc3c([N+](=O)[O-])ccc1c23.CS(=O)(=O)O yielded a pIC50 [2] of 5.96, a Ratio [5] of 0.32 and a T/C [4] of 114%. For the same molecule, the pIC50 [6] was 6.46.

With CN(C)CCCN1Nc2c3ccccc3nc3c([N+](=O)[O-])ccc1c23.CS(=O)(=O)O the pIC50 [2] was 6.72, the T/C [7] was 214% and the Activity [8] was 1.

In the case of CCCCOc1ccc2c(c1)-c1nn(CCN(CC)CC)c3ccc([N+](=O)[O-])c(c13)N2.CS(=O)(=O)O, the pIC50 [2] was 7.92 and the T/C [7] was 209%.

In the case of COc1ccc2c(c1)-c1nn(CCO)c3ccc([N+](=O)[O-])c(c13)N2, the ID50 [9] was “inactive”.

In the case of COc1ccc2c(c1Cl)-c1nn(CCCN(C)C)c3ccc([N+](=O)[O-])c(c13)N2.CS(=O)(=O)O, the pIC50 [2] was 7.00, the Activity [10] was 1 and the T/C [11] was 221%.

Work on CCN(CC)CCN1Nc2c3cc(OC)c(OC)cc3nc3c([N+](=O)[O-])ccc1c23.CS(=O)(=O)O yielded a pIC50 [2] of 5.96 and a T/C [12] of 126%.

For CCCCOc1ccc2c(c1)-c1nn(CCNCCO)c3ccc([N+](=O)[O-])c(c13)N2.CS(=O)(=O)O, the pIC50 [2] was 6.19 and the T/C [7] was 175%.

Molecule CN(C)CCN1Nc2c3cc(OC(=O)C(C)(C)C)ccc3nc3c([N+](=O)[O-])ccc1c23.CS(=O)(=O)O has a pIC50 [2] of 8.54, a T/C [13] of 236% and an Activity [14] of 2.

In the case of CCOc1ccc2c(c1)-c1nn(CCN(C)C)c3ccc([N+](=O)[O-])c(c13)N2.CS(=O)(=O)O, the Activity [8] was 1.

With CCN(CC)CCOc1ccc2c(c1)-c1nn(CCN(CC)CC)c3ccc([N+](=O)[O-])c(c13)N2.CS(=O)(=O)O the pIC50 [2] was 6.30 and the T/C [4] was 118%.

CCCC(=O)Oc1ccc2c(c1)-c1nn(CCN(CC)CC)c3ccc([N+](=O)[O-])c(c13)N2.CS(=O)(=O)O gave a pIC50 [2] of 8.37 and an Activity [10] of 1.

With CCOc1ccc2c(c1)-c1nn(CCN(CC)CC)c3ccc([N+](=O)[O-])c(c13)N2.CS(=O)(=O)O the pIC50 [2] was 6.10 and the T/C [7] was 220%.

With CCN(CC)CCN1Nc2c3ccccc3nc3c([N+](=O)[O-])ccc1c23.CS(=O)(=O)O the pIC50 [2] was 6.72 and the T/C [11] was 165%.

With CCN(CC)CCN1Nc2c3cc4c(cc3nc3c([N+](=O)[O-])ccc1c23)OCO4.CS(=O)(=O)O the pIC50 [2] was 6.80 and the T/C [4] was 173%.

Work on CC(=O)Oc1ccc2nc3c([N+](=O)[O-])ccc4c3c(c2c1)NN4CCCN(C)C.CS(=O)(=O)O yielded a pIC50 [2] of 8.72, a T/C [13] of 252% and an Activity [14] of 2.

Work on CCCOc1ccc2c(c1)-c1nn(CCN(CC)CC)c3ccc([N+](=O)[O-])c(c13)N2.CS(=O)(=O)O yielded a pIC50 [2] of 6.34, a T/C [15] of 273% and an Activity [16] of 2.

In the case of COc1ccc2c(c1)-c1nn(CCCl)c3ccc([N+](=O)[O-])c(c13)N2, the ID50 [9] was “inactive” and the ID50 [17] was “inactive”.

CN(C)CCN1Nc2c3cc(N(C)C)ccc3nc3c([N+](=O)[O-])ccc1c23.CS(=O)(=O)O showed a pIC50 [2] of 6.22 and a T/C [15] of 189%.

With CCN(CC)CCN1Nc2c3c(O)cccc3nc3c([N+](=O)[O-])ccc1c23.CS(=O)(=O)O the pIC50 [2] was 6.22 and the T/C [18] was 117%.

Work on CN(C)CCCN1Nc2c3ccc(O)cc3nc3c([N+](=O)[O-])ccc1c23.Cl yielded a pIC50 [2] of 5.17 and a T/C [4] of 140%.

With CCN(CC)CCN1Nc2c3cc(OC)c(Cl)cc3nc3c([N+](=O)[O-])ccc1c23.CS(=O)(=O)O the pIC50 [2] was 6.57 and the T/C [15] was 112%.

Work on CCN(CC)CCN1Nc2c3c(OC)cc(OC)cc3nc3c([N+](=O)[O-])ccc1c23.CS(=O)(=O)O yielded a pIC50 [2] of 6.31 and a T/C [4] of 94%.
